# Data reported in PubChem BioAssay.
# Activity calls are given as the source filed them.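 Rule for the calls, unless noted: active = viability at or below 30% in both replicate assays; inconclusive = viability at or below 30% in just one of the two assays; inactive = the rest.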
# How the values were obtained:
# [1] = Her2 expression decrease, cell viability multiplex – SKBR3 breast tumor cells, AlphaScreen, ATP viability, primary screen (AID 461;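 active = Her2 level under about 52% in both replicate screens, with viability over 70% of control, limit read from the data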;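 for Her2 level: lower value means less Her2 protein in the cells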;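 for viability: percent of carrier control wells set as 100% viability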); settings: SKBR3 Her2 protein level, 18-24 h, measured here: SKBR3 viability, ATP luminescence, at 10 µM
# [2] = target: Receptor tyrosine-protein kinase erbB-2 (Homo sapiens) (UniProt P04626); experiment: as above; settings: 18-24 h, at 10 µM, stronger effect = lower value
# Chain of Receptor tyrosine-protein kinase erbB-2 (Homo sapiens) (P04626 whole entry, looked up): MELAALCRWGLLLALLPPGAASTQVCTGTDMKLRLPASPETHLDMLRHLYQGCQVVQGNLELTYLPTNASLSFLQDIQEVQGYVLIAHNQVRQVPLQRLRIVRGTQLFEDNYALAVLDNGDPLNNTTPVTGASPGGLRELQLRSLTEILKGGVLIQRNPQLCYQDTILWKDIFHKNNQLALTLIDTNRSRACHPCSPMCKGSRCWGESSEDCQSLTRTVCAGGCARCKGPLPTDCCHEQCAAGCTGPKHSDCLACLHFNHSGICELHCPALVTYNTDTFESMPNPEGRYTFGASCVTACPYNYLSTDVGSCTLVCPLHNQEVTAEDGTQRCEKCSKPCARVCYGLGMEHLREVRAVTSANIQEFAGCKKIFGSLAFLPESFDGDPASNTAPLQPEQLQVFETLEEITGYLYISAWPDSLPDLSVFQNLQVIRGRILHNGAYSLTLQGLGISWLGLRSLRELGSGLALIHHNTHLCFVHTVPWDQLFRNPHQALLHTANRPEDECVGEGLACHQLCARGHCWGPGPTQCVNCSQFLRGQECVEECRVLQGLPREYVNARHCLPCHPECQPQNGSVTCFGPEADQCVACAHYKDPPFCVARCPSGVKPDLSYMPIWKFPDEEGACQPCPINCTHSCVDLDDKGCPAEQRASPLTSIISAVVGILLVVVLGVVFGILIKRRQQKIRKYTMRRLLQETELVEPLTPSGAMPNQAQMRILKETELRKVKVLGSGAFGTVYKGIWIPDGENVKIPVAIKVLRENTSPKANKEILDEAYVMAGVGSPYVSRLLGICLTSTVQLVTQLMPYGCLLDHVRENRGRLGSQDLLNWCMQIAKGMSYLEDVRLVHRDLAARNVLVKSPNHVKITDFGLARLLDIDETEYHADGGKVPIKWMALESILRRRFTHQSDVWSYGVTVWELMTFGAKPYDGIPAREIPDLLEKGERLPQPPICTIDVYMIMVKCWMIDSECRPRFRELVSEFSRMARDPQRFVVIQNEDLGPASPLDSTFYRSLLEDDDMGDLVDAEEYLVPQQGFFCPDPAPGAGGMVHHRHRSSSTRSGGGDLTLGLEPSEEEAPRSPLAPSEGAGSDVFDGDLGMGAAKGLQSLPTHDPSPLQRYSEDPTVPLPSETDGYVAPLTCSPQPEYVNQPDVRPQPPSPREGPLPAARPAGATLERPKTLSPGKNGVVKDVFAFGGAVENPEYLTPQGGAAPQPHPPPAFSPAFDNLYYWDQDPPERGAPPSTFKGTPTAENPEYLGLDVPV
# [3] = reduced viability of SK-BR-3 breast cancer cells – cell-based, 24 h, human, pilot screen (AID 572;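 active = viability at or below 10% of carrier control in both of two separate runs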;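 note: compound exposure lasted between 18 and 24 h rather than exactly 24 h; 100% = carrier-treated control wells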); settings: SK-BR-3 viability, CellTiter-Glo luminescence, at 10 µM, stronger effect = lower value
# [4] = HUVEC growth inhibition – cell-based, human, primary screen (AID 575); settings: HUVEC proliferation, CellTiter-Glo luminescence, 72 h; at 10 µM; stronger effect = lower value;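 note: 100% = median of untreated cell wells with 0.1% DMSO on each plate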
# Summary of the method: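 Assay system: primary human umbilical vein endothelial cells / Buffer or medium: endothelial basal medium with 2% FBS plus growth supplements / Compound dosing: one dose, 10 µM final, 0.1% DMSO / Timing: 72 h treatment at 37 °C / Signal: CTG luminescence / Benchmarks: 32 DMSO-only cell-control wells (high), 32 MePR drug-control wells (low) per plate / Plate: collagen-coated 384-well format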
# [5] = H69AR cell proliferation blockers – human, duplicate replicates, primary screen (AID 580;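 active = viability at or under a set limit in both replicates, limit being median viability minus 3 SD, cut at about 48% in these data, passing the limit was not always enough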;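 note: 100% = mean luminescence of untreated wells and 0% = no signal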); settings: H69AR lung tumor cells viability, ATP luminescence, 72 h; at 10 µM; stronger effect = lower value
# [6] = MRP1 drug-resistance reversers in H69AR cells – cell-based, doxorubicin co-treatment, pilot screen (AID 601;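 active = viability loss from added drug above about 55%, and viability with drug at most 40%, in both replicates, limit read from the data, passing the limit was not always enough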); settings: CellTiter-Glo, 72 h, at 10 µM; for differential viability (reversal): stronger effect = higher value
# [7] = yeast transport mutant growth inhibition pilot in 384-well plates, post-Golgi transport modulator project (AID 636; in the data active = inhibition above about 31%); settings: absorbance 615 nm, about 18 h, stronger effect = higher value
# [8] = growth suppression of yeast trafficking mutant, preliminary HTS, modulators of trafficking downstream of Golgi apparatus project, 1536-format plate, OD 615 nm (AID 637; in the data active = inhibition above about 30%); settings: yeast transport mutant growth, absorbance 615 nm, 18 h; stronger effect = higher value
# [9] = H69AR cells + 2 uM doxorubicin, measured here: viability with 2 uM doxorubicin, stronger effect = lower value
# [10] = H69AR cells, compound alone cytotoxicity
SMILES,viability [1] [%],Her2 level [2],viability [3],viability [4],viability [5],differential viability (reversal) ([6]; H69AR cells + 2 uM doxorubicin),"viability [6, 9] [%]","viability [6, 10] [%]",inhibition [7],inhibition [8]
CC1CC(C)CN(CCCNC(=O)COc2cc(=O)n(C)c3ccccc23)C1 (stereo not given),90,88% (inactive),90% (inactive),85.3% (inactive),90.7% (inactive),16.5% (inactive),74.2,90.7,-3.73% (inactive),-4.59% (inactive)
CCCS(=O)(=O)N1CCN(C(=O)c2cccs2)CC1,99.5,99.5% (inactive),99.5% (inactive),110% (inactive),99.9% (inactive),-0.9% (inactive),101,99.9,-1.07% (inactive),2.95% (inactive)
Cc1nc2sc(C(c3ccccc3)N3CCN(c4ccccc4F)CC3)c(O)n2n1 (stereo not given),91.5,93.5% (inactive),91.5% (inactive),97.6% (inactive),100% (inactive),2.07% (inactive),98.1,100,0% (inactive),-7.7% (inactive)
CCCC(=O)OCCn1c(Br)nc2c1c(=O)[nH]c(=O)n2C,98.5,86.5% (inactive),98.5% (inactive),89.4% (inactive),93.5% (inactive),5.21% (inactive),88.2,93.5,-1.47% (inactive),1.45% (inactive)
O=C(CSCCSCC(=O)c1ccco1)c1ccco1,83.5,96% (inactive),83.5% (inactive),77.3% (inactive),101% (inactive),11.3% (inactive),90,101,0.13% (inactive),8.85% (inactive)
Cc1cc2oc(=O)cc(C)c2c(=O)o1,101,136% (inactive),101% (inactive),94.8% (inactive),108% (inactive),11.2% (inactive),96.6,108,2.5% (inactive),-3.83% (inactive)
Cc1c(C(=O)NCc2ccccc2)oc2c1C(=O)CCC2,72,93.5% (inactive),72% (inactive),75.2% (inactive),99.2% (inactive),15.6% (inactive),83.6,99.2,-4.87% (inactive),5.67% (inactive)
CCCN(CCC)CCNC(=O)C(NS(=O)(=O)c1ccc2c(c1)CCC(=O)N2)c1ccccc1 (stereo not given),87.5,86.5% (inactive),87.5% (inactive),108% (inactive),89.4% (inactive),0.46% (inactive),89,89.4,1.05% (inactive),-1.45% (inactive)
CCCN(S(=O)(=O)c1ccc(OCC)cc1)S(=O)(=O)c1cccs1,89,100% (inactive),89% (inactive),88.1% (inactive),89.8% (inactive),5.81% (inactive),84,89.8,0.8% (inactive),-10.8% (inactive)
CCc1nc(N)c(C#N)c(-c2ccncc2)c1C,102,95% (inactive),102% (inactive),89.2% (inactive),102% (inactive),21.1% (inactive),80.6,102,-4.27% (inactive),-0.82% (inactive)
COc1ccc(C)cc1NC(=O)c1nnn(Cc2cccc(F)c2)c1N,85.5,102% (inactive),85.5% (inactive),64.9% (inactive),82.7% (inactive),9.66% (inactive),73,82.7,-3.47% (inactive),-5.9% (inactive)
COc1ccc(S(=O)(=O)Nc2ccc(F)c(F)c2)cc1Cl,74,82.5% (inactive),74% (inactive),90.4% (inactive),90.2% (inactive),-2.64% (inactive),92.8,90.2,-4.59% (inactive),4.26% (inactive)
COc1ccc2nc(NC(=O)c3ccoc3C)sc2c1,99,87.5% (inactive),99% (inactive),23.9% (active),26.1% (active),-13.7% (inactive),39.8,26.1,-3.82% (inactive),6.33% (inactive)
CCCCOc1ccc(-c2nnn(CC(=O)NCc3ccco3)n2)cc1,82.5,81% (inactive),82.5% (inactive),57.3% (inactive),23.9% (active),-30.3% (inactive),54.3,23.9,-1.18% (inactive),4.1% (inactive)
O=C(O)C1CCCN1S(=O)(=O)c1ccc2ccccc2c1 (stereo not given),106,110% (inactive),106% (inactive),101% (inactive),95.6% (inactive),-12% (inactive),108,95.6,0.27% (inactive),9.51% (inactive)
CCOC(=O)c1cnc(SCC)[nH]c1=O,84.5,101% (inactive),84.5% (inactive),84.4% (inactive),97% (inactive),-5.68% (inactive),103,97,-1.92% (inactive),-8% (inactive)
COc1cc(CC(=O)NCc2ccc3c(c2)OCO3)cc(OC)c1OC,99,78.5% (inactive),99% (inactive),85.9% (inactive),95.8% (inactive),9.63% (inactive),86.2,95.8,-1.84% (inactive),3.45% (inactive)
Cn1cnnc1SCC(=O)Nc1sc2c(c1C#N)CCCCC2,86,102% (inactive),86% (inactive),73.5% (inactive),95.2% (inactive),11.4% (inactive),83.9,95.2,10.1% (inactive),27.9% (inactive)
COc1ccc(CNC(=O)CCc2nc(-c3ccccc3F)no2)c(OC)c1,80,95% (inactive),80% (inactive),90% (inactive),95.9% (inactive),3.65% (inactive),92.2,95.9,-4.08% (inactive),-0.17% (inactive)
C=CCn1c(-c2cccs2)nc2nc3ccccc3nc21,87,106% (inactive),87% (inactive),80.2% (inactive),54.3% (inactive),-18.6% (inactive),72.9,54.3,-1.82% (inactive),-8.73% (inactive)
O=C(CSCc1cccc(F)c1)N1CCN(c2ccccc2)CC1,92,93.5% (inactive),92% (inactive),91% (inactive),101% (inactive),5.28% (inactive),96,101,-5% (inactive),-4.67% (inactive)
Cc1ccccc1C1CC(c2ccccc2)Nc2ncnn21 (stereo not given),90,87.5% (inactive),90% (inactive),94.8% (inactive),64.2% (inactive),-31.1% (inactive),95.3,64.2,1.47% (inactive),-6.39% (inactive)
O=c1oc2ccccc2n1CCn1c2ccccc2c2nc3ccccc3nc21,85,96% (inactive),85% (inactive),53.2% (inactive),34.2% (active),-3.67% (inactive),37.8,34.2,-1.05% (inactive),-3.71% (inactive)
O=C1CC(=O)N(Cc2cccs2)C(=O)N1,93.5,99% (inactive),93.5% (inactive),103% (inactive),101% (inactive),6.82% (inactive),94,101,-2.76% (inactive),-3.82% (inactive)
COc1cccc(C(=O)N2CCCC(c3nc(-c4cccs4)no3)C2)c1 (stereo not given),98,81.5% (inactive),98% (inactive),93.4% (inactive),95.5% (inactive),2.9% (inactive),92.6,95.5,-7.43% (inactive),4.26% (inactive)
CC1=Nn2c(nnc2-c2cc(-c3ccccc3)n[nH]2)SC1,97.5,78% (inactive),97.5% (inactive),94.3% (inactive),91.4% (inactive),7.02% (inactive),84.4,91.4,-3.47% (inactive),7.05% (inactive)
CCn1nc(C)c(NC(=O)c2cc(Br)ccc2Cl)c1C,84.5,78% (inactive),84.5% (inactive),88.5% (inactive),94% (inactive),14.3% (inactive),79.7,94,-4.42% (inactive),3.44% (inactive)
O=C(NCC1COc2ccccc2O1)c1ccccc1 (stereo not given),79,95% (inactive),79% (inactive),113% (inactive),92.9% (inactive),2.58% (inactive),90.4,92.9,-4.27% (inactive),0.33% (inactive)
CSc1ccccc1N=CC1=C(O)CC(C)(C)CC1=O,118,96% (inactive),118% (inactive),67.1% (inactive),89.2% (inactive),-0.87% (inactive),90.1,89.2,-4.94% (inactive),-3.28% (inactive)
COc1ccc(C)cc1S(=O)(=O)N(C)CC(=O)Nc1ccc2c(c1)OCCO2,92,92% (inactive),92% (inactive),107% (inactive),89.1% (inactive),5.96% (inactive),83.2,89.1,-5.33% (inactive),-12.5% (inactive)
